The source made the active and inactive calls. The calls are words filed in the database; no cut-off is given here.
Key:
[1] = tested on: NCI-H1417; assay: Cytotoxicity against human NCI-H1417 cells assessed as growth inhibition after 4 days by WST assay; assay type: functional, cell-based; conditions: NCI-H1417, 96 h
Method in brief: (§1)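 Human small-cell lung cancer line from ATCC, kept in RPMI-1640 with 10% FBS. Cells were exposed to serial compound concentrations for 4 days. WST-8 dye was then added for a further 1–2 h and absorbance read at 450 nm. IC50 was derived from absorbance of treated versus untreated cells. At least three independent experiments per cell line; standard deviation reported.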

[2] = biological target: Bcl-2-like protein 1 (Homo sapiens, UniProt Q07817); assay: Binding affinity to BCL-XL (unknown origin) after 2 hrs by fluorescence polarization assay
Chain of Bcl-2-like protein 1 (Q07817 whole entry): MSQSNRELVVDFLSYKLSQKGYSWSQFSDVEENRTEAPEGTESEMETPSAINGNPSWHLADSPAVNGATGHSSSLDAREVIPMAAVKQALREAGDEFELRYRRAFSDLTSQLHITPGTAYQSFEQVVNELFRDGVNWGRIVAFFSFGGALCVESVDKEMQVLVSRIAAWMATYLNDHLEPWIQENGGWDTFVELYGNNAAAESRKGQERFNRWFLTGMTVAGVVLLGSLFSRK
Method in brief: (§2)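 Competitive FP binding assay. Preformed protein/fluorescent probe complexes were used at 1.5/1 nM for Bcl-2, 10/2 nM for Bcl-xL and 20/2 nM for Mcl-1. These were mixed with serially diluted inhibitor and shaken gently for 2 h at room temperature before millipolarization was read. IC50 came from nonlinear regression, and Ki was calculated from IC50.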

[3] = Antitumor activity against human NCI-H146 cells xenografted in SCID mouse assessed as tumor volume at 15 mg/kg, iv administered 5 days per week for 2 weeks measured on day 117 (reference value: 130 mm'3); assay type: functional
Method in brief: (§3)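 H146 cells (5×10^6, with Matrigel) implanted subcutaneously on the dorsal side of SCID mice, one tumor per mouse. Mice with tumors of 100–150 mm³ were randomized into groups of 8, mean volume 126 mm³. Vehicle or compound given intravenously at 15 mg/kg, daily, 5 days/week for 2 weeks. Tumor volume was followed over time.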

[4] = tested on: NCI-H146; assay: Antitumor activity against human NCI-H146 cells xenografted in SCID mouse assessed as tumor regression at 15 mg/kg, iv administered 5 days per week for 2 weeks; assay type: functional, organism-based; parameters: dose 15 mg/kg; method in brief: as §3
[5] = tested on: NCI-H146; assay: Induction of apoptosis in human NCI-H146 cells xenografted in SCID mouse assessed as increase in caspase-3 cleavage at 15 mg/kg, iv after 3 to 6 hrs by Western blotting analysis; assay type: functional, organism-based; parameters: dose 15 mg/kg
Method in brief: (§4)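 SCID mice bearing subcutaneous H146 xenografts of about 100 mm³ got a single intravenous dose of 15 mg/kg or vehicle. Tumors were harvested at 3, 6 or 24 h. Western blot then measured total and cleaved PARP and caspase-3.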

[6] = biological target: Induced myeloid leukemia cell differentiation protein Mcl-1 (Homo sapiens, UniProt Q07820); assay: Binding affinity to MCL1 (unknown origin) after 2 hrs by fluorescence polarization assay; method in brief: as §2
Chain of Induced myeloid leukemia cell differentiation protein Mcl-1 (Q07820 whole entry): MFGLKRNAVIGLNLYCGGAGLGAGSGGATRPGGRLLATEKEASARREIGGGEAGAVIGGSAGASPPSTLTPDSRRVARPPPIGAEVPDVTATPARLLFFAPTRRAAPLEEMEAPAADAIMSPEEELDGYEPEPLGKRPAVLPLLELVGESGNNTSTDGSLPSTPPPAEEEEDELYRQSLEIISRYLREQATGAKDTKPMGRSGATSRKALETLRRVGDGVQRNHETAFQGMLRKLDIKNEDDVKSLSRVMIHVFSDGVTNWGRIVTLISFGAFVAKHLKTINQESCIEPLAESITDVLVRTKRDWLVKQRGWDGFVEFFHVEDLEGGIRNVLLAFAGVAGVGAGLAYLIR

[7] = tested on: Mus musculus; assay: Toxicity in SCID mouse 15 mg/kg, iv administered 5 days per week for 2 weeks; assay type: organism-based; parameters: dose 15 mg/kg, route intravenous; conditions: in vivo
Method in brief: (§5)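 Tolerability run in non-tumor-bearing SCID mice. Compound given intravenously at 15 or 25 mg/kg, daily, 5 days a week for 2 weeks. Weight loss and other signs of toxicity were followed during and after treatment, and the maximum tolerated dose was set from weight loss.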

[8] = tested on: Mus musculus; assay: Toxicity in SCID mouse assessed as weight loss at 15 mg/kg, iv administered 5 days per week for 2 weeks relative to control; assay type: organism-based; parameters: dose 15 mg/kg, route intravenous; conditions: in vivo; method in brief: as §5
[9] = tested on: Mus musculus; assay: Toxicity in SCID mouse xenografted with human NCI-H146 cells assessed as weight loss at 15 mg/kg, iv administered 5 days per week for 2 weeks; assay type: organism-based; parameters: dose 15 mg/kg, route intravenous; conditions: in vivo
Method in brief: (§6)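 SCID mice carried subcutaneous H146 xenografts, 8 per group, starting mean tumor volume 126 mm³. Dosing was intravenous at 15 mg/kg, daily, 5 days/week for 2 weeks. Body weight and other signs of toxicity were monitored during and after treatment.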

[10] = tested on: NCI-H1963; assay: Cytotoxicity against human NCI-H1963 cells assessed as growth inhibition after 4 days by WST assay; assay type: functional, cell-based; conditions: NCI-H1963, 96 h; method in brief: as §1
[11] = tested on: Mus musculus; assay: Toxicity in SCID mouse xenografted with human NCI-H146 cells 15 mg/kg, iv administered 5 days per week for 2 weeks; assay type: organism-based; parameters: dose 15 mg/kg, route intravenous; conditions: in vivo; method in brief: as §6
[12] = tested on: NCI-H146; assay: Antitumor activity against human NCI-H146 cells xenografted in SCID mouse assessed as tumor regression at 15 mg/kg, iv administered 5 days per week for 2 weeks measured on day 62; assay type: functional, organism-based; parameters: dose 15 mg/kg; method in brief: as §3
[13] = tested on: Mus musculus; assay: Toxicity in SCID mouse assessed as weight loss at 25 mg/kg, iv administered 5 days per week for 2 weeks relative to control; assay type: organism-based; parameters: dose 25 mg/kg, route intravenous; conditions: in vivo; method in brief: as §5
[14] = Cytotoxicity against human NCI-H146 cells assessed as growth inhibition after 4 days by WST assay; assay type: functional, cell-based; conditions: NCI-H146, 96 h
[15] = tested on: NCI-H146; assay: Induction of apoptosis in human NCI-H146 cells xenografted in SCID mouse assessed as increase in PARP cleavage at 15 mg/kg, iv after 3 to 6 hrs by Western blotting analysis; assay type: functional, organism-based; parameters: dose 15 mg/kg; method in brief: as §4
[16] = tested on: NCI-H187; assay: Cytotoxicity against human NCI-H187 cells assessed as growth inhibition after 4 days by WST assay; assay type: functional, cell-based; conditions: NCI-H187, 96 h; method in brief: as §1
[17] = Toxicity in iv dosed SCID mouse assessed as weight loss administered 5 days per week for 2 weeks; assay type: organism-based; conditions: in vivo
Method in brief: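 Maximum tolerated dose study in SCID mice. Compound was given intravenously at 15 or 25 mg/kg, daily, 5 days a week for 2 weeks. Body weight loss and other signs of toxicity were monitored during and after treatment.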

[18] = biological target: Apoptosis regulator Bcl-2 (Homo sapiens, UniProt P10415); assay: Binding affinity to BCL2 (unknown origin) after 2 hrs by fluorescence polarization assay; method in brief: as §2
Chain of Apoptosis regulator Bcl-2 (P10415 whole entry): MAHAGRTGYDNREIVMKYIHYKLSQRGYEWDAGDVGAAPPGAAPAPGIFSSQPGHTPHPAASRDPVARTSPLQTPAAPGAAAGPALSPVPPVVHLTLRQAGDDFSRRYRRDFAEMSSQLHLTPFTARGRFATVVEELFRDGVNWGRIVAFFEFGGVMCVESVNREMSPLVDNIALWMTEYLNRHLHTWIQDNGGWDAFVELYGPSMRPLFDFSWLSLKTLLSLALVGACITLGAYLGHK

Cc1c(C(=O)NS(C)(=O)=O)c(-c2cccc(N3CCN(c4ccc(NS(=O)(=O)c5ccc(N[C@H](CCN(C)C)CSc6ccccc6)c([N+](=O)[O-])c5)cc4)CC3)c2)c(-c2ccc(Cl)cc2)n1C(C)C
IC50 [1]: 2.3 nM | IC50 [2]: 6.9 nM | Ki [2]: < 1 nM | Activity [3]: 47 mm3 | Activity [4]: Active | Activity [5]: Active | IC50 [6]: > 2000 nM | Activity [7]: Non-toxic | Activity [8]: < 5% | Activity [9]: Non-toxic | IC50 [10]: 1 nM | Activity [11]: Non-toxic | Activity [12]: Active | Activity [13]: 10% | IC50 [14]: 1.3 nM | Activity [15]: Active | IC50 [16]: 1.4 nM | MTD at 2 weeks [17]: 15 mg/kg | IC50 [18]: 1.8 nM | Ki [18]: < 1 nM
